≈ marks a conversion by molar mass, not a printed value. Calls of active or inactive are those of the source. The rule behind the calls is not given here.
Columns and labels:
[1] = Selectivity index, ratio of IC50 for African green monkey Vero cells to MIC100 for replicating Mycobacterium tuberculosis H37Rv by MABA; assay type: toxicity; conditions: read-out: Selectivity Index
How it was run: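 Vero cells are cultured in EMEM with 10% FBS and exposed for 72 h to 0.78–200 µg/mL. Medium is switched to phenol-red-free EMEM, MTT is added, and formazan is read at 570 nm to give IC50. The selectivity index is Vero IC50 divided by the MABA MIC.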

Staphylococcus aureus [2] = experiment: Antibacterial activity against Staphylococcus aureus incubated for 24 hrs under aerobic condition by MABA; assay type: functional; conditions: read-out: MIC100
How it was run: (§1)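 Resazurin was then added from a 0.08% stock for 1 h. MIC100 was the lowest concentration where the dye stayed blue (pink means growth). Absorbance was also read at 570 and 600 nm.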

[3] = Apparent permeability from apical to basolateral side in human Caco2 cells at 10 uM after 2 hrs by LC-MS/MS analysis; assay type: ADME, cell-based; conditions: caco-2, 2 h
[4] = tested on: Mycobacterium tuberculosis; experiment: Antibacterial activity against Mycobacterium tuberculosis Erdman infected in Balb/c mouse assessed as reduction in bacterial load in lungs at 50 mg/kg, po for 3 weeks starting from 10 days post infection measured on day 21 post infection; assay type: functional, Erdman = ATCC 35801
How it was run: (§2)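 Female BALB/c mice, 7–8 weeks old, are aerosol-infected with Mtb Erdman. From day 10 they receive oral gavage in water for three weeks, in groups of 5. Lungs and spleens are harvested at day 21 post-infection and plated for CFU. Efficacy is the log10 reduction in lung burden versus untreated (vehicle) controls.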

Acinetobacter baumannii = experiment: Bactericidal activity against Acinetobacter baumannii ATCC 19606 incubated for 24 hrs under aerobic condition by MABA; assay type: functional; conditions: ATCC 19606 = CIP 70.34 = JCM 6841, 24 h
Staphylococcus aureus [5] = experiment: Antibacterial activity against Staphylococcus aureus BAA 2094 incubated for 24 hrs under aerobic condition by MABA; assay type: functional; conditions: BAA 2094, 24 h, read-out: MIC100; how it was run: as §1
[6] = AUC (0 to infinity) in Balb/c mouse at 3 mg/kg, iv; assay type: ADME, organism-based; parameters: dose 3 mg/kg, route intravenous, time infinity; conditions: in vivo
How it was run: (§3)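 Single IV dose of 3 mg/kg in BALB/c mice (n = 3). Serum concentration-time data were used to derive t1/2, Cmax and AUC over 0–24 h and to infinity.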

[7] = Efflux ratio of apparent permeability in human Caco2 cells at 10 uM after 2 hrs by LC-MS/MS analysis; assay type: ADME, cell-based; conditions: caco-2, 2 h
Enterococcus faecalis [8] = experiment: Bactericidal activity against Enterococcus faecalis ATCC 19433 incubated for 24 hrs under aerobic condition by MABA; assay type: functional; conditions: ATCC 19433, 24 h
Escherichia coli [9] = experiment: Inhibition of protein translation/transcription in Escherichia coli S30 cell extract at 0.1 ug/ml using circular DNA with pBESTluc after 60 mins by luciferase reporter gene assay; assay type: functional
How it was run: (§4)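 Coupled transcription/translation used E. coli S30 extract, amino acid mix and premix, with the pBESTluc template carrying firefly luciferase under the tac promoter. Compounds were added in DMSO and reactions were started with DNA. Incubation was 60 min at 37 °C, stopped on ice, and luciferase was read after adding assay substrate.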

Enterococcus faecalis [10] = experiment: Antibacterial activity against Enterococcus faecalis ATCC 349 incubated for 24 hrs under aerobic condition by MABA; assay type: functional; conditions: ATCC 349, 24 h, read-out: MIC100
How it was run: (§5)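 Mid-log cultures at OD 0.5 were exposed to serial dilutions under aerobic conditions at 37 °C for 24 h. Resazurin was then added from a 0.08% stock for 1 h. MIC100 was the lowest concentration where the dye stayed blue (pink means growth). Absorbance was also read at 570 and 600 nm.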

Staphylococcus aureus [11] = experiment: Bactericidal activity against Staphylococcus aureus BAA 44 incubated for 24 hrs under aerobic condition by MABA; assay type: functional; conditions: BAA 44, 24 h
[12] = Cmax in Balb/c mouse at 30 mg/kg, po; assay type: ADME, organism-based; parameters: dose 30 mg/kg, route oral; conditions: in vivo
How it was run: (§6)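 Single oral dose of 30 mg/kg in BALB/c mice (n = 6). Serum PK parameters were t1/2, tmax, Cmax and AUC over 0–24 h and to infinity. Oral bioavailability F was calculated against the 3 mg/kg IV dose.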

[13] = Cmax in Balb/c mouse serum at 30 mg/kg, po; assay type: ADME, organism-based; parameters: dose 30 mg/kg, route oral; how it was run: as §6
Staphylococcus aureus [14] = experiment: Antibacterial activity against Staphylococcus aureus BAA 1683 incubated for 24 hrs under aerobic condition by MABA; assay type: functional; conditions: BAA 1683, 24 h, read-out: MIC100; how it was run: as §5
Escherichia coli [15] = experiment: Inhibition of protein translation/transcription in Escherichia coli S30 cell extract using circular DNA with pBESTluc after 60 mins by luciferase reporter gene assay; assay type: functional; conditions: 1 h
How it was run: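 E. coli S30 circular-DNA coupled transcription/translation kit with the pBESTluc template (firefly luciferase under the tac promoter). S30 extract, amino acids and premix are combined with compound in DMSO, and the reaction is started with DNA. Incubation is 60 min at 37 °C, stopped on ice, then luciferase luminescence is read.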

[16] = Cmax in Balb/c mouse at 3 mg/kg, iv; assay type: ADME, organism-based; parameters: dose 3 mg/kg, route intravenous; conditions: in vivo; how it was run: as §3
[17] = Half life in Balb/c mouse serum at 30 mg/kg, po; assay type: ADME, organism-based
How it was run: (§7)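 Single 30 mg/kg oral dose in six BALB/c mice; serum half-life and tmax are derived from the concentration–time profile.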

[18] = tested on: Mycobacterium tuberculosis; experiment: Antibacterial activity against Mycobacterium tuberculosis Erdman infected in Balb/c mouse assessed as reduction in bacterial load in lungs at administered po for 3 weeks starting from 10 days post infection measured on day 21 post infection; assay type: functional, organism-based; conditions: Erdman = ATCC 35801; how it was run: as §2
[19] = Cmax in Balb/c mouse lung at 30 mg/kg, po; assay type: ADME, organism-based; parameters: dose 30 mg/kg, route oral
Streptococcus pneumoniae = experiment: Antibacterial activity against Streptococcus pneumoniae ATCC 6301 incubated for 24 hrs under aerobic condition by MABA; assay type: functional; conditions: ATCC 6301, 24 h, read-out: MIC100; how it was run: as §5
Streptococcus salivarius = experiment: Bactericidal activity against Streptococcus salivarius ATCC 6301 incubated for 24 hrs under aerobic condition by MABA; assay type: functional; conditions: ATCC 6301, 24 h
[20] = Half life in Balb/c mouse at 30 mg/kg, po; assay type: ADME, organism-based; conditions: in vivo; how it was run: as §7
[21] = Tmax in Balb/c mouse at 30 mg/kg, po; assay type: ADME, organism-based; conditions: in vivo; how it was run: as §7
Staphylococcus aureus [22] = experiment: Antibacterial activity against Staphylococcus aureus ATCC 25923 incubated for 24 hrs under aerobic condition by MABA; assay type: functional; conditions: ATCC 25923, 24 h, read-out: MIC100; how it was run: as §5
Vero = experiment: Cytotoxicity against African green monkey Vero cells assessed as reduction in cell viability after 72 hrs by MTT assay; assay type: cell-based; conditions: Chlorocebus sabaeus
How it was run: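 Vero cells were grown in complete EMEM with 10% FBS and exposed for 72 h to 0.78–200 µg/mL. The medium was then swapped for phenol-red-free EMEM and MTT was added. Formazan absorbance was read at 570 nm to give IC50.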

Mus musculus = experiment: Oral bioavailability in Balb/c mouse at 30 mg/kg; assay type: ADME, organism-based; conditions: in vivo; how it was run: as §6
[23] = tested on: Mycobacterium tuberculosis; experiment: Bactericidal activity against non-replicating Mycobacterium tuberculosis CDC1551 expressing tdTomato infected in mouse J774A.1 cells at 2 times MIC up to 72 hrs by DAPI staining based fluorescence microscopic method; assay type: functional, organism-based
How it was run: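 J774A.1 macrophages are seeded at 1×10^5 cells/well in chamber slides and infected with tdTomato-expressing Mtb CDC1551 at MOI ≈10. […] Imaging is by fluorescence confocal microscopy.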

Escherichia coli [24] = experiment: Inhibition of protein translation/transcription in Escherichia coli S30 cell extract at 0.5 ug/ml using circular DNA with pBESTluc after 60 mins by luciferase reporter gene assay; assay type: functional; how it was run: as §4

## CC[C@]1(C)C[C@@H](OC(=O)CSC(C)(C)CNC(=O)[C@H](N)CC(C)C)[C@]2(C)[C@H](C)CC[C@]3(CC[C@@H](O)[C@H]32)[C@@H](C)[C@@H]1O
[1]
  selectivity ratio: 30.1
Staphylococcus aureus [2]
  MIC: 0.78 µg/mL (≈ 1.34 µM)
[3]
  Papp: 3.39 ×10⁻⁶ cm/s
[4]
  log(activity): 0.03
Acinetobacter baumannii
  MBC: 3.13 µg/mL (≈ 5.37 µM)
Staphylococcus aureus [5]
  MIC: > 25 µg/mL
[6]
  AUC(0-inf): 1050 ng·h/mL
[7]
  Ratio: 5.44
Enterococcus faecalis [8]
  MBC: 12.5 µg/mL (≈ 21.4 µM)
Escherichia coli [9]
  inhibition: Active
Enterococcus faecalis [10]
  MIC: > 25 µg/mL
Staphylococcus aureus [11]
  MBC: > 25 µg/mL
[12]
  Cmax: 1340 ng/mL
[13]
  Cmax: 2960 ng/mL
Staphylococcus aureus [14]
  MIC: > 25 µg/mL
Escherichia coli [15]
  IC50: 0.09 µg/mL (≈ 0.154 µM)
[16]
  Cmax: 1910 ng/mL
[17]
  half-life: 10.5 h
[18]
  Activity: Dose-dependent effect
[19]
  Cmax: 6070 ng/g
Streptococcus pneumoniae
  MIC: 25 µg/mL (≈ 42.9 µM)
Streptococcus salivarius
  MBC: > 25 µg/mL
[20]
  half-life: 4.02 h
[21]
  Tmax: 0.83 h
Staphylococcus aureus [22]
  MIC: > 25 µg/mL
Vero
  IC50: 25 µg/mL (≈ 42.9 µM)
Mus musculus
  F: 27.6%
[23]
  Activity: Active
Escherichia coli [24]
  inhibition: Active
